Data taken from ChEMBL document CHEMBL4229410, “Facile construction of fused benzimidazole-isoquinolinones that induce cell-cycle arrest and apoptosis in colorectal cancer cells” (Bioorg Med Chem, 2018).
Active and inactive are the calls of the source. The calls are words filed in the database; no cut-off is given here.

Legend:
[1] = tested on: HT-29; experiment: Inhibition of colony formation in human HT-29 cells assessed as reduction in colony size at 25 to 75 uM treated for 48 hrs followed by compound washout and measured after 14 hrs by crystal violet staining based assay; type: functional, cell-based
[2] = tested on: SW-620; experiment: Cell cycle arrest in human SW620 cells assessed as accumulation at S-phase at 50 uM after 48 hrs by propidium iodide staining based flow cytometry (reference value: 43.72%); type: functional
[3] = tested on: HT-29; experiment: Cell cycle arrest in human HT-29 cells assessed as accumulation at S-phase at 75 uM after 48 hrs by propidium iodide staining based flow cytometry (reference value: 37.82%); type: functional
[4] = tested on: HT-29; experiment: Down regulation of cyclin-B1 expression in human HT-29 cells after 48 hrs by Western blot analysis; type: functional, cell-based
Summary of the method: (§1)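 HT29 or SW620 cells were treated at 0, 25, 50 and 75 μM for 48 h and lysed in RIPA with protease and phosphatase inhibitors. Protein was quantified by BCA. 50 μg lysate was run on 8–15% SDS-PAGE and transferred to PVDF. Blocking was 5% BSA/TBST for 2 h; primary antibodies were applied overnight at 4 °C, then HRP secondary 1 h at room temperature.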

[5] = tested on: HT-29; experiment: Upregulation of p53 expression in human HT-29 cells after 48 hrs by Western blot analysis; type: functional, cell-based
[6] = tested on: SW-620; experiment: Induction of apoptosis in human SW620 cells assessed as live cells at 25 uM after 48 hrs by Annexin-V-FITC/propidium iodide staining based flow cytometry (reference value: 97.5%); type: functional
[7] = tested on: SW-620; experiment: Induction of apoptosis in human SW620 cells assessed as necrotic cells at 50 uM after 48 hrs by Annexin-V-FITC/propidium iodide staining based flow cytometry (reference value: 0.9%); type: functional
[8] = tested on: HT-29; experiment: Induction of apoptosis in human HT-29 cells assessed as reduction in BCL2 expression after 48 hrs by Western blot analysis; type: functional, cell-based; summary of the method: as §1
[9] = biological target: RAC-beta serine/threonine-protein kinase (Homo sapiens, UniProt P31751); experiment: Inhibition of human AKT2 expressed in bacterial expression system assessed as residual activity at 5 uM by KINOMEscan assay relative to control
[10] = biological target: T1, ALK tyrosine kinase receptor (Homo sapiens, UniProt Q9UM73); experiment: Inhibition of human ALK (I1088 to E1409 residues) expressed in mammalian expression system assessed as residual activity at 5 uM by KINOMEscan assay relative to control
[11] = biological target: Cyclin-dependent kinase 9 (Homo sapiens, UniProt P50750); experiment: Inhibition of full length human CDK9 (M1 to F372 residues) expressed in bacterial expression system assessed as residual activity at 5 uM by KINOMEscan assay relative to control
[12] = biological target: Mitogen-activated protein kinase 14 (Homo sapiens, UniProt Q16539); experiment: Inhibition of full length human p38alpha (M1 to S360 residues) expressed in bacterial expression system assessed as residual activity at 5 uM by KINOMEscan assay relative to control
[13] = biological target: Serine/threonine-protein kinase PAK 2 (Homo sapiens, UniProt Q13177); experiment: Inhibition of partial length human PAK2 (P151 to R525 residues) expressed in bacterial expression system assessed as residual activity at 5 uM by KINOMEscan assay relative to control
[14] = biological target: Serine/threonine-protein kinase pim-1 (Homo sapiens, UniProt P11309); experiment: Inhibition of human PIM1 (A15 to K313 residues) expressed in bacterial expression system assessed as residual activity at 5 uM by KINOMEscan assay relative to control
[15] = biological target: Protein kinase C epsilon type (Homo sapiens) (UniProt Q02156); experiment: Inhibition of human PRKCE (A378 to P737 residues) expressed in mammalian expression system assessed as residual activity at 5 uM by KINOMEscan assay relative to control
[16] = biological target: Serine/threonine-protein kinase RIO2 (Homo sapiens, UniProt Q9BVS4); experiment: Inhibition of human RIOK2 (M1 to D313 residues) expressed in mammalian expression system assessed as residual activity at 5 uM by KINOMEscan assay relative to control
[17] = biological target: Serine/threonine-protein kinase ULK2 (Homo sapiens) (UniProt Q8IYT8); experiment: Inhibition of human ULK2 (M1 to S301 residues) expressed in mammalian expression system assessed as residual activity at 5 uM by KINOMEscan assay relative to control
[18] = biological target: Tyrosine-protein kinase ABL1 (Homo sapiens, UniProt P00519, E255K); experiment: Binding affinity to human phosphorylated ABL1 E255K mutant (S229 to K512 residues) expressed in mammalian expression system by KINOMEscan assay
[19] = biological target: Tyrosine-protein kinase ABL1 (Homo sapiens, UniProt P00519, T315I); experiment: Binding affinity to human phosphorylated ABL1 T315I mutant (S229 to K512 residues) expressed in mammalian expression system by KINOMEscan assay
[20] = biological target: Activin receptor type-1B (Homo sapiens, UniProt P36896); experiment: Binding affinity to human ACVR1B (S187 to I505 residues) expressed in bacterial expression system by KINOMEscan assay
[21] = biological target: T1, ALK tyrosine kinase receptor; experiment: Binding affinity to human ALK (I1088 to E1409 residues) expressed in mammalian expression system by KINOMEscan assay
[22] = biological target: Bone morphogenetic protein receptor type-2 (Homo sapiens, UniProt Q13873); experiment: Binding affinity to human BMPR2 (R179 to Q526 residues) expressed in mammalian expression system by KINOMEscan assay
[23] = biological target: Cyclin-dependent kinase 19 (Homo sapiens, UniProt Q9BWU1); experiment: Binding affinity to human CDK11 (M1 to N360 residues) expressed in bacterial expression system by KINOMEscan assay
[24] = biological target: Cyclin-dependent kinase 2 (Homo sapiens, UniProt P24941); experiment: Binding affinity to full length human CDK2 (M1 to L298 residues) expressed in bacterial expression system by KINOMEscan assay
[25] = biological target: Cyclin-dependent kinase 7 (Homo sapiens, UniProt P50613); experiment: Binding affinity to full length human CDK7 (M1 to L344 residues) expressed in mammalian expression system by KINOMEscan assay
[26] = biological target: Epidermal growth factor receptor (Homo sapiens, UniProt P00533, L858R); experiment: Binding affinity to partial length human EGFR (R669 to V1011 residues) L858R mutant expressed in bacterial expression system by KINOMEscan assay
[27] = biological target: Mitogen-activated protein kinase 3 (Homo sapiens, UniProt P27361); experiment: Binding affinity to full length human ERK1 (M1 to P379 residues) expressed in bacterial expression system by KINOMEscan assay
[28] = biological target: Glycogen synthase kinase-3 beta (Homo sapiens, UniProt P49841); experiment: Binding affinity to full length human GSK3B (M1 to T433 residues) expressed in mammalian expression system by KINOMEscan assay
[29] = biological target: Phosphatidylinositol 4,5-bisphosphate 3-kinase catalytic subunit gamma isoform (Homo sapiens, UniProt P48736); experiment: Binding affinity to human PIK3CG (S144 to A1102 residues) expressed in mammalian expression system by KINOMEscan assay
[30] = biological target: RAF proto-oncogene serine/threonine-protein kinase (Homo sapiens, UniProt P04049); experiment: Binding affinity to human RAF1 (I330 to T640 residues) expressed in bacterial expression system by KINOMEscan assay

CC(C)CN(C(=O)c1cccnc1)c1c2ccccc2c(=O)n2c1[nH]c1ccccc12
inhibition [1]: Active
Activity [2]: 32.39%
Activity [3]: 33.33%
Activity [4]: Dose-dependent effect
Activity [5]: Dose-dependent effect
Activity [6]: 92.1%
Activity [7]: 5.5%
Activity [8]: Dose-dependent effect
Activity [9]: 100%
Activity [10]: 65%
Activity [11]: 87%
Activity [12]: 100%
Activity [13]: 100%
Activity [14]: 83%
Activity [15]: 100%
Activity [16]: 87%
Activity [17]: 87%
Kd [18]: ≥ 5 µM
Kd [19]: ≥ 5 µM
Kd [20]: ≥ 5 µM
Kd [21]: ≥ 5 µM
Kd [22]: ≥ 5 µM
Kd [23]: ≥ 5 µM
Kd [24]: ≥ 5 µM
Kd [25]: ≥ 5 µM
Kd [26]: ≥ 5 µM
Kd [27]: ≥ 5 µM
Kd [28]: ≥ 5 µM
Kd [29]: ≥ 5 µM
Kd [30]: ≥ 5 µM
